One block for each compound: values may come before it. Calls of active or inactive are those of the source. The calls are words filed in the database; no cut-off is given here.
Tests used:
Plasma [1] = assay: Drug level in human plasma treated with P'1,P'4-di-(2 methylthio-5'-adenosine) P'1,P'4-dithio-P'2,P'3-chloromethylenetetraphosphate, sodium salt at 50 uM after 77 hrs by HPLC analysis; assay type: ADME, cell-free
Procedure, shortened: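 Pooled heparinized human plasma, prewarmed 5 min at 37 °C, was spiked to 50 μM final from a saline stock and incubated at 37 °C. Aliquots were MeCN-precipitated, ultrafiltered (10K), dried, reconstituted in phosphate/EDTA pH 8.5, and run on C18 HPLC (isocratic 20% methanol, 50 mM phosphate pH 8.4, 10 mM EDTA, UV 273 nm). Diastereomer peak areas were internally normalized, with heat-denatured plasma and blank controls.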

Plasma [2] = assay: Drug level in rat plasma treated with P'1,P'4-di-(2 methylthio-5'-adenosine) P'1,P'4-dithio-P'2,P'3-chloromethylenetetraphosphate, sodium salt at 50 uM after 77 hrs by HPLC analysis; assay type: ADME, cell-free
Procedure, shortened: (§1)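 Frozen pooled heparinised rat or human plasma, thawed and warmed 5 min at 37 °C, spiked to 50 μM final compound (from 10 mM saline stock), held at 37 °C up to 77 h; heat-denatured plasma as chemical control; aliquots quenched with MeCN, ultrafiltered, dried, redissolved in pH 8.5 phosphate/EDTA; isocratic RP-HPLC, 273 nm; metabolites confirmed by reference compounds and LCMS; peak areas internally normalised.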

[3] = Half life in human plasma at 0.7 uM; assay type: ADME, cell-free
[4] = target: T1, P2X purinoceptor 1 (Homo sapiens) (UniProt P51575); assay: Agonist activity at human platelet P2X1 receptor assessed as increase in cytosolic calcium level at 1 uM by […] staining based flow cytometric analysis relative to beta,gamma-CH2-ATP
T1 sequence (whole entry): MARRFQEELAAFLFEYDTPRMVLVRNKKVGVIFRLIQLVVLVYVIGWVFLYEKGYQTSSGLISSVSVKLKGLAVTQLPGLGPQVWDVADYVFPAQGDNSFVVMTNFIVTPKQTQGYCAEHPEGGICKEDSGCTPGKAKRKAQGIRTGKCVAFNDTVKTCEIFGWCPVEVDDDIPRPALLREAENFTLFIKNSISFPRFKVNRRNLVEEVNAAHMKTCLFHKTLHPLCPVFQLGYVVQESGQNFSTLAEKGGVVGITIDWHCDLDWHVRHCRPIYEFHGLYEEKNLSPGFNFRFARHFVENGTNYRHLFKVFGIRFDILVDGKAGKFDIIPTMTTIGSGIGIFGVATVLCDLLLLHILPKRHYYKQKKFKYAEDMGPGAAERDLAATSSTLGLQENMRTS
Procedure, shortened: (§2)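 Stimulus was extracellular Ca2+ uptake on 1 μM test compound (P2X1, scaled to 20 μM β,γ-CH2-ATP as 100%, selective P2Y1 inhibitor control), or 3 μM ADP (P2Y1 antagonism; omitted for agonism).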

[5] = Half life in rat plasma; assay type: ADME, cell-free
P2Y purinoceptor 1 [6] = target: T2, P2Y purinoceptor 1 (Homo sapiens, UniProt P47900); assay: Agonist activity at human platelet P2Y1 receptor assessed as increase in cytosolic calcium level by FLUO-4 staining based flow cytometric analysis; assay type: functional; procedure, shortened: as §2
[7] = Anti-aggregatory activity in human platelet rich plasma assessed as inhibition of 20 uM ADP-induced platelet aggregation by optical aggregometric analysis; assay type: functional, cell-free
Platelet [8] = assay: Ratio of IC50 for inhibition of 20 uM ADP-induced human platelet aggregation for inhibition of 20 uM ADP-induced human platelet aggregation preincubated for 15 mins; assay type: functional
[9] = Anti-aggregatory activity in human platelet rich plasma assessed as inhibition of 20 uM ADP-induced platelet aggregation preincubated for 15 mins by optical aggregometric analysis; assay type: functional, cell-free
P2Y purinoceptor 12 [10] = target: T3, P2Y purinoceptor 12 (Homo sapiens, UniProt Q9H244); assay: Agonist activity at human platelet P2Y12 receptor assessed as decrease in intra-platelet phosphorylated VASP by flow cytometric analysis
Platelet [11] = assay: Anti-aggregatory activity in human platelet rich plasma assessed as inhibition of ADP-induced platelet shape change; assay type: functional, cell-free
P2Y purinoceptor 1 [12] = target: T2, P2Y purinoceptor 1; assay: Antagonist activity at human platelet P2Y1 receptor assessed as inhibition of ADP-induced increase in cytosolic calcium level by FLUO-4 staining based flow cytometric analysis; assay type: functional; procedure, shortened: as §2
P2Y purinoceptor 12 [13] = target: T3, P2Y purinoceptor 12; assay: Antagonist activity at human platelet P2Y12 receptor assessed as inhibition of ADP-mediated decrease in intra-platelet phosphorylated VASP by flow cytometric analysis
[14] = Chemical stability in heat denaturated plasma (unknown origin); assay type: ADME, cell-free; procedure, shortened: as §1
Plasma [15] = assay: Metabolic stability in rat plasma assessed as first order elimination rate constant at 50 uM measured at 1 to 4 hrs; assay type: ADME, cell-free
Plasma [16] = assay: Drugmetabolism in human plasma assessed as MeSAMP(S) formation at 50 uM after 77 hrs by HPLC analysis; assay type: ADME, cell-free; procedure, shortened: as §1
Platelet [17] = assay: Anti-aggregatory activity in ADP-induced human platelet rich plasma assessed as P-selectin expression at 10 nM preincubated for 30 mins followed by 100 fold dilution by fluorescence assay; assay type: functional
Procedure, shortened: (§3)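 Human PRP from aspirin/NSAID-free donors in 3.2% citrate; platelets pre-incubated 30 min with 10 nM compound, then diluted 100-fold in platelet-poor plasma with or without 10 nM compound, stimulated with ADP; surface activated GPIIb-IIIa and P-selectin read as mean fluorescence intensity; means ± SEM of 3 experiments.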

[18] = Anti-aggregatory activity in human platelet rich plasma assessed as inhibition of 20 uM ADP-induced platelet surface activated GP2b-3a expression by fluorescence assay; assay type: functional, cell-free
Plasma [19] = assay: Half life in human plasma at 50 uM measured at 1 to 4 hrs; assay type: ADME, cell-free
[20] = Anti-aggregatory activity in human platelet rich plasma assessed as inhibition of 20 uM ADP-induced P-selectin expression by fluorescence assay; assay type: functional, cell-free
Platelet [21] = assay: Anti-aggregatory activity in ADP-induced human platelet rich plasma assessed as platelet surface activated GP2b-3a expression at 10 nM preincubated for 30 mins followed by 100 fold dilution by fluorescence assay; assay type: functional; procedure, shortened: as §3
Plasma [22] = assay: Drug metabolism in human plasma assessed as MeSAdo formation at 50 uM after 77 hrs by HPLC analysis; assay type: ADME, cell-free; procedure, shortened: as §1
Plasma [23] = assay: Drug metabolism in rat plasma assessed as MeSAMP(S) formation at 50 uM after 77 hrs by HPLC analysis; assay type: ADME, cell-free; procedure, shortened: as §1
Plasma [24] = assay: Metabolic stability in fresh rat plasma assessed as compound degradation at 50 uM after 24 hrs by HPLC analysis; assay type: ADME, cell-free
Plasma [25] = assay: Metabolic stability in human plasma assessed as first order elimination rate constant at 50 uM measured at 1 to 4 hrs; assay type: ADME, cell-free
Plasma [26] = assay: Half life in rat plasma at 50 uM measured at 1 to 4 hrs; assay type: ADME, cell-free
Plasma [27] = assay: Drug metabolism in rat plasma assessed as MeSAdo formation at 50 uM after 77 hrs by HPLC analysis; assay type: ADME, cell-free; procedure, shortened: as §1
Platelet [28] = assay: Anti-aggregatory activity in human platelet rich plasma assessed as inhibition of 20 uM ADP-induced platelet aggregation at 25 nM preincubated for 15 mins followed by ADP addition measured every 11 secs for 6 mins by 96-well microplate method; assay type: functional, cell-free
[29] = target: P2Y purinoceptor 6 (Homo sapiens) (UniProt Q15077); assay: Effect on human P2Y6 receptor
[30] = target: P2Y purinoceptor 4 (Homo sapiens) (UniProt P51582); assay: Effect on human P2Y4 receptor
[31] = target: P2Y purinoceptor 2 (Homo sapiens) (UniProt P41231); assay: Effect on human P2Y2 receptor
Platelet [32] = assay: Anti-aggregatory activity in human platelet rich plasma assessed as inhibition of ADP-induced primary and secondary platelet aggregation preincubated for 15 mins followed by ADP addition and 10 secs shaking measured every 27 secs with 10 secs shaking by 96-well microplate method; assay type: functional, cell-free
Procedure, shortened: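 PRP incubated with compound 15 min at 37 °C, aggregation started with 5 μM ADP and 10 s shaking; absorbance at 580 nm read every 27 s with 10 s shaking between reads; 100% set by platelet-poor plasma, 0% by PRP.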

Platelet [33] = assay: Anti-aggregatory activity in human platelet rich plasma assessed as inhibition of 20 uM ADP-induced platelet aggregation at 100 nM preincubated for 15 mins followed by ADP addition measured every 11 secs for 6 mins by 96-well microplate method; assay type: functional, cell-free

T3 sequence (Q9H244 whole entry): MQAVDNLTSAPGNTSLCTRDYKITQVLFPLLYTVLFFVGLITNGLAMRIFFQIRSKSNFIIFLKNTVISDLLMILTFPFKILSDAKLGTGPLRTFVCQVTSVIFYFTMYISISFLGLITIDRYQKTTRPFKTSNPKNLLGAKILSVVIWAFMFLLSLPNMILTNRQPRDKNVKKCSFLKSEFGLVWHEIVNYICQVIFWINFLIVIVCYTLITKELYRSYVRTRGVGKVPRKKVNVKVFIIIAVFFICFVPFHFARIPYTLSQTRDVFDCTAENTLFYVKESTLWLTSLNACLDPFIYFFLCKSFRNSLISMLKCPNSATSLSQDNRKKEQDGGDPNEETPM
T2 sequence (P47900 whole entry): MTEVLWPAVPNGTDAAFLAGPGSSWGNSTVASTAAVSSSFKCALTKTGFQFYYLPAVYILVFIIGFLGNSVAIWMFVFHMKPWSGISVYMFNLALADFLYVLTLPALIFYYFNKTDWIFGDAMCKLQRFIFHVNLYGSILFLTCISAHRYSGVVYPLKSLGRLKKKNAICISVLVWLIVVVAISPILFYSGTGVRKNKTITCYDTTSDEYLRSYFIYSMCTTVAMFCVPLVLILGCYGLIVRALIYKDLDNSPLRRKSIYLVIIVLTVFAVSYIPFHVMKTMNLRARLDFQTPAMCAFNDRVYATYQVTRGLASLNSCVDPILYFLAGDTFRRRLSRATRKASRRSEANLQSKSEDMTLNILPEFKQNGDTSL
Chain of P2Y purinoceptor 4 (Homo sapiens) (P51582 whole entry): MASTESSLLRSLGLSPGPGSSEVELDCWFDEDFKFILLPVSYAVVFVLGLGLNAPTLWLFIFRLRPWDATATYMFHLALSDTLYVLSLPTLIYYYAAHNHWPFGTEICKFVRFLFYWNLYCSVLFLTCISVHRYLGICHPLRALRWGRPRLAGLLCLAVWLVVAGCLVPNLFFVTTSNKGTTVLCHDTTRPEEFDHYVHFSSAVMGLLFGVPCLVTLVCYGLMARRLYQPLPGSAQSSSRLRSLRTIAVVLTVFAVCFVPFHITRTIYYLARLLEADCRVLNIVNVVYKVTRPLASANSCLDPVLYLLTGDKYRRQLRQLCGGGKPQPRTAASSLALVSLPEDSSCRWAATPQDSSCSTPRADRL
Chain of P2Y purinoceptor 2 (Homo sapiens) (P41231 whole entry): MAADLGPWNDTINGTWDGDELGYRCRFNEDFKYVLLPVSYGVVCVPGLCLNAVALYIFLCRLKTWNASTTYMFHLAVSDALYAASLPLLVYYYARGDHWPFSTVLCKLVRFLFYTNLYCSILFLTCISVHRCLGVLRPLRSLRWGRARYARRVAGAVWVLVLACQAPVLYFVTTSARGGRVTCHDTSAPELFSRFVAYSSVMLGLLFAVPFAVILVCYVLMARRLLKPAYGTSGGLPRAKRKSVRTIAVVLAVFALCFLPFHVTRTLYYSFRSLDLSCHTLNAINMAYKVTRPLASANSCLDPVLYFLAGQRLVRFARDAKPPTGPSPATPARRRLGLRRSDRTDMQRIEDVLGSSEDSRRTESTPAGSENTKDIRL
Chain of P2Y purinoceptor 6 (Homo sapiens) (Q15077 whole entry): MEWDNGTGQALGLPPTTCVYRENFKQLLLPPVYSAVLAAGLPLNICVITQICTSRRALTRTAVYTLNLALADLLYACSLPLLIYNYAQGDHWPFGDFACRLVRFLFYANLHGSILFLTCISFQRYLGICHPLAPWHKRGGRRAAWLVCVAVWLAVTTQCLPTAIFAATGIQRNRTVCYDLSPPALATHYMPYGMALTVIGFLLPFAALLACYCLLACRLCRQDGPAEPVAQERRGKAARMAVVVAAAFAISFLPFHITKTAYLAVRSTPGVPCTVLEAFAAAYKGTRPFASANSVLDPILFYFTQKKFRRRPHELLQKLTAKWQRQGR

Drug metabolism (Plasma [1]): metabolite_detected
Drug metabolism (Plasma [2]): metabolite_detected
Structure (SMILES): CSc1nc(N)c2ncn([C@@H]3O[C@H](CO)[C@@H](O)[C@H]3O)c2n1

half-life at 0.7 µM [3]: 2 min
Activity [4]: 198%
half-life [5]: 2.99 min
Structure (SMILES): Nc1ncnc2c1ncn2[C@@H]1O[C@H](COP(=O)(O)OP(=O)(O)OP(=O)(O)OP(=O)(O)OC[C@H]2O[C@@H](n3cnc4c(N)ncnc43)[C@H](O)[C@@H]2O)[C@@H](O)[C@H]1O [DIADENOSINE TETRAPHOSPHATE]

Activity (P2Y purinoceptor 1 [6]): inactive
IC50 [7]: 3320 nM
IC50 [9]: 54.3 nM
Activity (P2Y purinoceptor 12 [10]): inactive
Activity [4]: 23.8%
IC50 (P2Y purinoceptor 1 [12]): 9600 nM
IC50 (P2Y purinoceptor 12 [13]): 140 nM
Structure (SMILES): CCSc1nc(N)c2ncn([C@@H]3O[C@H](COP(=O)([S-])OP(=O)([O-])C(Cl)P(=O)([O-])OP(=O)([S-])OC[C@H]4O[C@@H](n5cnc6c(N)nc(SCC)nc65)[C@H](O)[C@@H]4O)[C@@H](O)[C@H]3O)c2n1.[Na+].[Na+].[Na+].[Na+] (mixture of isomers)
Ratio IC50 (Platelet [8]): 50
inhibition (Platelet [11]): Active

Structure (SMILES): CSc1nc(N)c2ncn([C@@H]3O[C@H](COP(=O)([S-])OP(=O)([O-])C(Cl)P(=O)([O-])OP(=O)([S-])OC[C@H]4O[C@@H](n5cnc6c(N)nc(SC)nc65)[C@H](O)[C@@H]4O)[C@@H](O)[C@H]3O)c2n1.[Na+].[Na+].[Na+].[Na+] (mixture of isomers)
Stability [14]: Stable
IC50 [7]: 2560 nM
Kel (Plasma [15]): 0.147 h⁻¹
Stability (Plasma [16]): Stable
Activity (Platelet [17]): 80%
IC50 [18]: 1.1 nM
Ratio IC50 (Platelet [8]): 50
IC50 [9]: 63.6 nM
t1/2 (Plasma [19]): 1880 min
IC50 [20]: 0.6 nM
Activity (Platelet [21]): 80%
IC50 (P2Y purinoceptor 1 [12]): 2150 nM
Drug metabolism (Plasma [22]): metabolite_detected
Drug metabolism (Plasma [23]): metabolite_detected
Stability (Plasma [24]): Stable
Kel (Plasma [25]): 0.0221 h⁻¹
t1/2 (Plasma [26]): 284 min
IC50 (P2Y purinoceptor 12 [13]): 220 nM
Drug metabolism (Plasma [27]): metabolite_detected

Structure (SMILES): CSc1nc(N)c2ncn([C@@H]3O[C@H](COP(=O)(S)OP(=O)(O)C(Cl)P(=O)(O)OP(=O)(S)OC[C@H]4O[C@@H](n5cnc6c(N)nc(SC)nc65)[C@H](O)[C@@H]4O)[C@@H](O)[C@H]3O)c2n1 (mixture of isomers)
Activity (P2Y purinoceptor 1 [6]): inactive
inhibition (Platelet [28]): Active
Activity [29]: inactive
Activity [30]: inactive
Activity [31]: inactive
Activity (P2Y purinoceptor 12 [10]): inactive
Activity [4]: 0.24%
inhibition (Platelet [11]): Active
inhibition (Platelet [32]): Dose-dependent effect
inhibition (Platelet [33]): Active

Reference: ChEMBL document CHEMBL3745686 (Eur J Med Chem, 2016)
